Usually IC50 stands for the concentration at which inhibition is half-maximal. As a reminder, the inhibition is the drop in the measured response relative to a control, in per cent. A higher inhibition goes with a response far below the control. In general, MIC refers to the least concentration at which growth counts as inhibited. Higher therefore signals weaker potency. Broadly, the MBC is the smallest concentration meeting the test's criterion for killing. A high value points to less potent killing.

Assay [1] relates to Aspergillus fumigatus. Nature of the assay: Antimicrobial activity against Aspergillus fumigatus ATCC 90906. Type of assay: functional, organism-based.
Assay [2] relates to Cryptococcus neoformans. The assay can be described thus: Antimicrobial activity against Cryptococcus neoformans ATCC 90113. The class given is functional, organism-based.
Assay [3] deals with Candida albicans. Nature of the assay: Antimicrobial activity against Candida albicans ATCC 90028. Type of assay: functional, organism-based.
Assay [4] relates to Mycobacterium intracellulare. The assay can be described thus: Antimicrobial activity against Mycobacterium intracellular ATCC 23068. Type of assay: functional, organism-based.
In assay [5] the test system is Fusarium proliferatum. The assay can be described thus: Antimicrobial activity against Fusarium proliferatum at 0.3 uM after 72 hrs by microtiter assay. Type of assay: functional. Put shortly: (§1)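 96-well microdilution broth assay with conidia (3 × 10^5 conidia/mL, harvested from 7-day PDA cultures and filtered) against F. oxysporum, F. proliferatum and F. solani at 0.3, 3 and 30 µM. Plates were held at 24 ± 1 °C under a 12 h photoperiod. Growth was read at 620 nm at 24, 48 and 72 h and reported as percent inhibition from mean absorbance with standard error.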

Assay [6] concerns Fusarium proliferatum. Nature of the assay: Antimicrobial activity against Fusarium proliferatum at 3 uM after 48 hrs by microtiter assay. Type of assay: functional. Put shortly: as §1
Assay [7] deals with Fusarium proliferatum. The assay can be described thus: Antimicrobial activity against Fusarium proliferatum at 3 uM after 72 hrs by microtiter assay. Type of assay: functional. Put shortly:
as §1

Assay [8] concerns Fusarium proliferatum. The assay can be described thus: Antimicrobial activity against Fusarium proliferatum at 0.3 uM after 48 hrs by microtiter assay. Type of assay: functional. Put shortly: as §1
For assay [9], the system named is Fusarium oxysporum. Nature of the assay: Antimicrobial activity against Fusarium oxysporum at 0.3 uM after 48 hrs by microtiter assay. Type of assay: functional. Put shortly:
as §1

The test system of assay [10] is Fusarium oxysporum. The assay can be described thus: Antimicrobial activity against Fusarium oxysporum at 0.3 uM after 72 hrs by microtiter assay. Type of assay: functional. Put shortly: as §1
Assay [11] relates to Fusarium solani. Nature of the assay: Antimicrobial activity against Fusarium solani at 0.3 uM after 48 hrs by microtiter assay. Type of assay: functional. Put shortly: as §1
The test system of assay [12] is Fusarium solani. Nature of the assay: Antimicrobial activity against Fusarium solani at 0.3 uM after 72 hrs by microtiter assay. Type of assay: functional. Put shortly: as §1
Assay [13] concerns Fusarium oxysporum. Nature of the assay: Antimicrobial activity against Fusarium oxysporum at 3 uM after 48 hrs by microtiter assay. Type of assay: functional. Put shortly: as §1
The subject of assay [14] is Fusarium oxysporum. The assay can be described thus: Antimicrobial activity against Fusarium oxysporum at 3 uM after 72 hrs by microtiter assay. Type of assay: functional. Put shortly: as §1
Assay [15] deals with Fusarium solani. Nature of the assay: Antimicrobial activity against Fusarium solani at 3 uM after 48 hrs by microtiter assay. Type of assay: functional. Put shortly:
as §1

The subject of assay [16] is Fusarium solani. The assay can be described thus: Antimicrobial activity against Fusarium solani at 3 uM after 72 hrs by microtiter assay. The class given is functional. Put shortly: as §1
For assay [17], the system named is Fusarium oxysporum. Nature of the assay: Antimicrobial activity against Fusarium oxysporum at 30 uM after 48 hrs by microtiter assay. The class given is functional. Put shortly: as §1
The subject of assay [18] is Fusarium oxysporum. The assay can be described thus: Antimicrobial activity against Fusarium oxysporum at 30 uM after 72 hrs by microtiter assay. The class given is functional. Put shortly:
as §1

The test system of assay [19] is Fusarium solani. The assay can be described thus: Antimicrobial activity against Fusarium solani at 30 uM after 48 hrs by microtiter assay. Type of assay: functional. Put shortly: as §1
Assay [20] relates to Fusarium solani. Nature of the assay: Antimicrobial activity against Fusarium solani at 30 uM after 72 hrs by microtiter assay. The class given is functional. Put shortly: as §1
The test system of assay [21] is Fusarium proliferatum. Nature of the assay: Antimicrobial activity against Fusarium proliferatum at 30 uM after 48 hrs by microtiter assay. The class given is functional. Put shortly:
as §1

In assay [22] the test system is Fusarium proliferatum. Nature of the assay: Antimicrobial activity against Fusarium proliferatum at 30 uM after 72 hrs by microtiter assay. The class given is functional. Put shortly:
as §1

Converted amounts (≈) assume the structure as drawn.

`C/C=C1\NC(=O)[C@H](Cc2ccccc2)NC(=O)[C@@H](C(C)C)NC(=O)[C@@H]([C@@H](C)CC)NC(=O)[C@H](NC(=O)[C@H](NC(=O)[C@H](CCCNCc2ccncc2)NC(=O)[C@H]2CCCN2C(=O)[C@H](NC(=O)[C@@H](NC(=O)[C@@H](NC(=O)[C@H](NC(=O)CCCC(C)C)C(C)C)[C@@H](C)O)C(C)C)C(C)C)[C@@H](C)CC)[C@@H](C)OC(=O)[C@H](C(C)C)NC1=O`: the IC50 was 4.26 µM in [1], 2.12 µM in [2], 4.19 µM in assay [3] and more than 20 µM in assay [4].

Regarding `C/C=C1\NC(=O)[C@H](Cc2ccccc2)NC(=O)[C@@H](C(C)C)NC(=O)[C@@H]([C@@H](C)CC)NC(=O)[C@H](NC(=O)[C@H](NC(=O)[C@H](CCCN)NC(=O)[C@H]2CCCN2C(=O)[C@H](NC(=O)[C@@H](NC(=O)[C@@H](NC(=O)[C@H](NC(=O)CCCC(C)C)C(C)C)C(C)=O)C(C)C)C(C)C)[C@@H](C)CC)[C@@H](C)OC(=O)[C@H](C(C)C)NC1=O` [listing 1 of 2 here], the half-maximal inhibitory concentration (IC50) in [1] was more than 13.6 µM; in assay [2], 4.34 µM; in assay [3], 12.4 µM; in assay [4] it was more than 20 µM.

As to `C/C=C1\NC(=O)[C@H](Cc2ccccc2)NC(=O)[C@@H](C(C)C)NC(=O)[C@@H]([C@@H](C)CC)NC(=O)[C@H](NC(=O)[C@H](NC(=O)[C@H](CCCN)NC(=O)[C@H]2CCCN2C(=O)[C@H](NC(=O)[C@@H](NC(=O)[C@@H](NC(=O)[C@H](NC(=O)CCCC(C)C)C(C)C)C(C)=O)C(C)C)C(C)C)[C@@H](C)CC)[C@@H](C)OC(=O)[C@H](C(C)C)NC1=O` [listing 2 of 2 here], the inhibition at 0.3 µM in assay [5] is 0%; in assay [8], 1.8%; in assay [9], 1.8%; in [10], 0%; in [11], 0%; in assay [12] it was 0%. Besides, the inhibition at 3 µM came out at 5% in assay [6]; 0% in assay [7]; 1.8% in [13]; 0% in assay [14]; 0% in assay [15]; 0% in [16]. Further, the MFC was more than 20 µM in [1], 20 µM (≈ 29.5 µg/mL) in assay [2] and more than 20 µM in assay [3]. Also, the minimal inhibitory concentration (MIC) in assay [1] was more than 20 µM; in [2], 10 µM (≈ 14.8 µg/mL); in assay [3] it was more than 20 µM; in assay [4], more than 20 µM. In [4], this compound displayed an MBC of more than 20 µM. Also, the inhibition at 30 µM in [17] was 91.9%; in [18] it was 82.2%; in assay [19] it was 90.6%; in assay [20], 85.5%; in assay [21] it was 92.7%; in assay [22] it was 73.2%.

Consider `C/C=C1\NC(=O)[C@H](Cc2ccccc2)NC(=O)[C@@H](C(C)C)NC(=O)[C@@H]([C@@H](C)CC)NC(=O)[C@H](NC(=O)[C@H](NC(=O)[C@H](CCCNC(=O)c2cc3ccc(N(CC)CC)cc3oc2=O)NC(=O)[C@H]2CCCN2C(=O)[C@H](NC(=O)[C@@H](NC(=O)[C@@H](NC(=O)[C@H](NC(=O)CCCC(C)C)C(C)C)[C@@H](C)O)C(C)C)C(C)C)[C@@H](C)CC)[C@@H](C)OC(=O)[C@H](C(C)C)NC1=O`, for which the IC50 in assay [1], in assay [2], in [3] and in assay [4] was more than 11.6 µM each time.

Take `C/C=C1\NC(=O)[C@H](Cc2ccccc2)NC(=O)[C@@H](C(C)C)NC(=O)[C@@H]([C@@H](C)CC)NC(=O)[C@H](NC(=O)[C@H](NC(=O)[C@H](CCCNCc2ccc(F)cc2)NC(=O)[C@H]2CCCN2C(=O)[C@H](NC(=O)[C@@H](NC(=O)[C@@H](NC(=O)[C@H](NC(=O)CCCC(C)C)C(C)C)[C@@H](C)O)C(C)C)C(C)C)[C@@H](C)CC)[C@@H](C)OC(=O)[C@H](C(C)C)NC1=O`: the IC50 was more than 12.6 µM in assay [1], 3.77 µM in [2], more than 12.6 µM in [3] and more than 20 µM in assay [4].

Source of the values: ChEMBL document CHEMBL1148762, “Lysosome and HER3 (ErbB3) selective anticancer agent kahalalide F: semisynthetic modifications and antifungal lead-exploration studies” (J Med Chem, 2007).
